Laboratory results published in ChEMBL document CHEMBL1141290, “Lipoxazolidinones A, B, and C: antibacterial 4-oxazolidinones from a marine actinomycete isolated from a Guam marine sediment” (2007).
Converted amounts (≈) assume the structure as drawn.

Experiments:
Assay type in all cases: functional
Staphylococcus aureus [1] = assay: Antimicrobial activity against methicillin-sensitive Staphylococcus aureus ATCC 29213 after 14 to 16 hrs by serial micro-broth dilution method
Method in brief: (§1)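 MIC by serial broth microdilution following NCCLS standards, in cation-adjusted Mueller-Hinton broth. Final inoculum ~5 × 10^5 CFU/mL. Plates incubated at 35 °C for 14–16 h without CO2.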

Haemophilus influenzae [2] = assay: Antimicrobial activity against Haemophilus influenzae ATCC 49247 after 14 to 16 hrs by serial micro-broth dilution method
Method in brief: (§2)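 MIC by serial broth microdilution per NCCLS, in Haemophilus Test Medium. Final inoculum ~5 × 10^5 CFU/mL. Plates incubated at 35 °C for 14–16 h in a CO2 incubator.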

Enterococcus faecalis = assay: Antimicrobial activity against vancomycin-sensitive Enterococcus faecalis ATCC 29212 after 14 to 16 hrs by serial microbroth dilution method; method in brief: as §1
Streptococcus pneumoniae [3] = assay: Antimicrobial activity against penicillin-sensitive Streptococcus pneumoniae ATCC 49619 after 14 to 16 hrs by serial microbroth dilution method
Method in brief: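 MIC by NCCLS serial broth microdilution in cation-adjusted Mueller-Hinton broth II with lysed horse blood. Final inoculum ~5 × 10^5 CFU/mL. Incubated at 35 °C for 14–16 h in a CO2 incubator.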

Staphylococcus aureus [4] = assay: Antimicrobial activity against methicillin-resistant Staphylococcus aureus ATCC 43300 after 14 to 16 hrs by serial micro-broth dilution method
Method in brief: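 Broth microdilution MIC following NCCLS standards, using cation-adjusted Mueller-Hinton broth in ambient air without CO2. The final inoculum was about 5 × 10^5 CFU/mL.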

Escherichia coli = assay: Antimicrobial activity against Escherichia coli ATCC 25922 after 14 to 16 hrs by serial micro-broth dilution method; method in brief: as §1
Haemophilus influenzae [5] = assay: Antimicrobial activity against Haemophilus influenzae ATCC 49766 after 14 to 16 hrs by serial micro-broth dilution method; method in brief: as §2
[6] = tested on: Staphylococcus epidermidis; assay: Antimicrobial activity against Staphylococcus epidermidis ATCC 700578 after 14 to 16 hrs by serial micro-broth dilution method; method in brief: as §1
[7] = tested on: Staphylococcus epidermidis; assay: Antimicrobial activity against Staphylococcus epidermidis ATCC 700582 after 14 to 16 hrs by serial microbroth dilution method; method in brief: as §1
Streptococcus pneumoniae [8] = assay: Antimicrobial activity against penicillin-resistant Streptococcus pneumoniae ATCC 51915 after 14 to 16 hrs by serial micro-broth dilution method
Method in brief: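 Broth microdilution MIC following NCCLS standards, using cation-adjusted Mueller-Hinton broth II with lysed horse blood and incubation in a CO2 incubator. The final inoculum was about 5 × 10^5 CFU/mL.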

SMILES | MIC (Staphylococcus aureus [1]) | MIC (Haemophilus influenzae [2]) | MIC (Enterococcus faecalis) | MIC (Streptococcus pneumoniae [3]) | MIC (Staphylococcus aureus [4]) | MIC (Escherichia coli) | MIC (Haemophilus influenzae [5]) | MIC [6] | MIC [7] | MIC (Streptococcus pneumoniae [8])
CCCCCCC/C(C)=C/C(=O)CC(=N)OC(CCCC)C(=O)O (stereo not given) | 24 µg/mL (≈ 70.7 µM) | > 32 µg/mL | 32 µg/mL (≈ 94.3 µM) | > 32 µg/mL | > 32 µg/mL | > 32 µg/mL | > 32 µg/mL |  |  | 
CC(=O)NC[C@H]1CN(c2ccc(N3CCOCC3)c(F)c2)C(=O)O1 [LINEZOLID] |  | 12 µg/mL (≈ 35.6 µM) |  |  | 1.5 µg/mL (≈ 4.45 µM) | > 32 µg/mL | 12 µg/mL (≈ 35.6 µM) | 1 µg/mL (≈ 2.96 µM) | 1 µg/mL (≈ 2.96 µM) | 
CCCCCC/C(C)=C/C(=O)/C=C1\NC(=O)C(CCCC)O1 (stereo not given) [LIPOXAZOLIDINE C] | 4 µg/mL (≈ 13 µM) | 16 µg/mL (≈ 52 µM) | 2 µg/mL (≈ 6.51 µM) | 10 µg/mL (≈ 32.5 µM) | 3 µg/mL (≈ 9.76 µM) | > 32 µg/mL | 5 µg/mL (≈ 16.3 µM) |  |  | 
CCCCCCC/C(C)=C/C(=O)/C=C1\NC(=O)C(CCCC)O1 (stereo not given) [LIPOXAZOLIDINONE A] | 0.9 µg/mL (≈ 2.8 µM) | 12 µg/mL (≈ 37.3 µM) | 1 µg/mL (≈ 3.11 µM) | 2.6 µg/mL (≈ 8.09 µM) | 1 µg/mL (≈ 3.11 µM) | > 32 µg/mL | 12 µg/mL (≈ 37.3 µM) | 0.5 µg/mL (≈ 1.56 µM) | 0.5 µg/mL (≈ 1.56 µM) | 4.7 µg/mL (≈ 14.6 µM)
CCCCCCC/C(C)=C/C(=O)/C=C1\NC(=O)C(CCCCC)O1 (stereo not given) [LIPOXAZOLIDINONE B] | 6 µg/mL (≈ 17.9 µM) | 12 µg/mL (≈ 35.8 µM) | 3 µg/mL (≈ 8.94 µM) | 8 µg/mL (≈ 23.8 µM) | 1.5 µg/mL (≈ 4.47 µM) | > 32 µg/mL | 16 µg/mL (≈ 47.7 µM) | 1.3 µg/mL (≈ 3.87 µM) | 0.8 µg/mL (≈ 2.38 µM) | 6 µg/mL (≈ 17.9 µM)
